Laboratory results from ChEMBL document CHEMBL3351360, “Design and Synthesis of Orally Bioavailable Benzimidazole Reverse Amides as Pan RAF Kinase Inhibitors” (ACS Med Chem Lett, 2014).
In brackets after ≈: the same amount, converted by molar mass. Activity calls are given as the source filed them. No cut-off for these calls is given here.

Assays:
[1] = target: Serine/threonine-protein kinase B-raf (Homo sapiens, UniProt P15056); assay: Inhibition of BRAF (unknown origin)-mediated ERK phosphorylation by cell-based assay
Sequence of Serine/threonine-protein kinase B-raf (Homo sapiens, UniProt P15056) (P15056 whole entry): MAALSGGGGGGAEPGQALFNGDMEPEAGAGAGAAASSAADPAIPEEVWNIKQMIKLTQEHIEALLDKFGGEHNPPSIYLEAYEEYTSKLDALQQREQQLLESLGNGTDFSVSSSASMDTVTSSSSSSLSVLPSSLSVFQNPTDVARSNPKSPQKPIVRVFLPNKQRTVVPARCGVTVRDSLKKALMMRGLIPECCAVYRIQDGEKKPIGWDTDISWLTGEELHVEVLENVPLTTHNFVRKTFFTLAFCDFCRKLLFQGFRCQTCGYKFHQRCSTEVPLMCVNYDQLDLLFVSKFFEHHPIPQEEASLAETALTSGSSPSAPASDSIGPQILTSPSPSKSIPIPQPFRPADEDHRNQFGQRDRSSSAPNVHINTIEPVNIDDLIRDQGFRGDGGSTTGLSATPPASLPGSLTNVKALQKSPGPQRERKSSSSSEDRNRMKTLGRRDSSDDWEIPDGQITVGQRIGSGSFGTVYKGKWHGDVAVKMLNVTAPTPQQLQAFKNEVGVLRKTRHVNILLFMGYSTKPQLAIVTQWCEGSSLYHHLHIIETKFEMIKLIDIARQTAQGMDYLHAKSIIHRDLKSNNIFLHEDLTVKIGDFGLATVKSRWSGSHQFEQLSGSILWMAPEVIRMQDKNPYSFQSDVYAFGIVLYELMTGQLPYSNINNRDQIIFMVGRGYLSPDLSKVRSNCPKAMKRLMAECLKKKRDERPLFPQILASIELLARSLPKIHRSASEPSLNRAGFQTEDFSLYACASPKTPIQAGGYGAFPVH

[2] = target: Serine/threonine-protein kinase B-raf (Homo sapiens, UniProt P15056, V600E); assay: Inhibition of BRAF V600E mutant (unknown origin)
Sequence of Serine/threonine-protein kinase B-raf (Homo sapiens, UniProt P15056, V600E) (P15056 2-766 V600E limits assumed): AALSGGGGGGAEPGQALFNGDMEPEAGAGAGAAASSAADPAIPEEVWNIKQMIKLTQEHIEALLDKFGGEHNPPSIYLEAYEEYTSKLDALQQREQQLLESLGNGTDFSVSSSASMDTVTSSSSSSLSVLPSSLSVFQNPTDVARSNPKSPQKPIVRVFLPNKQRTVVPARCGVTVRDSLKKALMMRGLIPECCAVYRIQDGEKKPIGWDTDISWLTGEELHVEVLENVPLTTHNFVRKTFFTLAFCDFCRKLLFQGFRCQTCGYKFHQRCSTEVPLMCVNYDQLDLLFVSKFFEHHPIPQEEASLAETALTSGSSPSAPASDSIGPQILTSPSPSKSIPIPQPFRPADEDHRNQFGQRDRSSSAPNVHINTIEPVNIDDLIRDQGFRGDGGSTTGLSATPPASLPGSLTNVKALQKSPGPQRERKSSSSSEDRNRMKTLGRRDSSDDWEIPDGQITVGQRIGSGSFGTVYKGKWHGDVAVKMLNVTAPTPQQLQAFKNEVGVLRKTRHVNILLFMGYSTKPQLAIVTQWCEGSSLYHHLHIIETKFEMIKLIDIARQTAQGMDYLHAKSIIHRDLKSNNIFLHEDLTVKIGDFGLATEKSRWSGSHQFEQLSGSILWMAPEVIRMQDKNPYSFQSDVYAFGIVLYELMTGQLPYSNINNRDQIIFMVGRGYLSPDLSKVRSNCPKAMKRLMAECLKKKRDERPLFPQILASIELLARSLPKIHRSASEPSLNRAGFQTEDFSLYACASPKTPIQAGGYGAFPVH

[3] = target: Cytochrome P450 3A4 (Homo sapiens, UniProt P08684); assay: Inhibition of CYP3A4 (unknown origin); format: ADME
Sequence of Cytochrome P450 3A4 (P08684 whole entry): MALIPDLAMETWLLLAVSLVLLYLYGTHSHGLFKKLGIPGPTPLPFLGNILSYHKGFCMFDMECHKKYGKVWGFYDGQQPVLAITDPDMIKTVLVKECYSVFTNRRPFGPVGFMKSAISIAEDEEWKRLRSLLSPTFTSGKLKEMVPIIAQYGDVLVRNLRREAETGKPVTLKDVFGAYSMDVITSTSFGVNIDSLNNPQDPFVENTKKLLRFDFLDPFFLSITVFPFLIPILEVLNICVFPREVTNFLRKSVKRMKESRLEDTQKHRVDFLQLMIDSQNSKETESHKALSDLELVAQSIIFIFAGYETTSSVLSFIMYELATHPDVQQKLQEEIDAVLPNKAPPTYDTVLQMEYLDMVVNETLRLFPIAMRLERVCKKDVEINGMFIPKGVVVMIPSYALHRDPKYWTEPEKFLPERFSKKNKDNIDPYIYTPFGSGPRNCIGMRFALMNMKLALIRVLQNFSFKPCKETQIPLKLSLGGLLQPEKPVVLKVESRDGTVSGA

[4] = Oral bioavailability in rat at 10 mg/kg as single dose; format: ADME, organism-based; settings: in vivo
Method in brief: (§1)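 Rats received a single oral dose of 10 mg/kg. Clearance, volume of distribution, half-life and oral bioavailability were derived from the plasma PK profile.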

[5] = Clearance in rat at 10 mg/kg, po as single dose; format: ADME, organism-based; design: dose 10 mg/kg, route oral; settings: in vivo; method in brief: as §1
[6] = test system: Rattus norvegicus; assay: Volume of distribution in rat at 10 mg/kg, po as single dose; format: ADME, organism-based; design: dose 10 mg/kg, route oral; settings: in vivo; method in brief: as §1
[7] = target: Voltage-gated inwardly rectifying potassium channel KCNH2 (Homo sapiens, UniProt Q12809); assay: Inhibition of human ERG
Sequence of Voltage-gated inwardly rectifying potassium channel KCNH2 (Q12809 whole entry): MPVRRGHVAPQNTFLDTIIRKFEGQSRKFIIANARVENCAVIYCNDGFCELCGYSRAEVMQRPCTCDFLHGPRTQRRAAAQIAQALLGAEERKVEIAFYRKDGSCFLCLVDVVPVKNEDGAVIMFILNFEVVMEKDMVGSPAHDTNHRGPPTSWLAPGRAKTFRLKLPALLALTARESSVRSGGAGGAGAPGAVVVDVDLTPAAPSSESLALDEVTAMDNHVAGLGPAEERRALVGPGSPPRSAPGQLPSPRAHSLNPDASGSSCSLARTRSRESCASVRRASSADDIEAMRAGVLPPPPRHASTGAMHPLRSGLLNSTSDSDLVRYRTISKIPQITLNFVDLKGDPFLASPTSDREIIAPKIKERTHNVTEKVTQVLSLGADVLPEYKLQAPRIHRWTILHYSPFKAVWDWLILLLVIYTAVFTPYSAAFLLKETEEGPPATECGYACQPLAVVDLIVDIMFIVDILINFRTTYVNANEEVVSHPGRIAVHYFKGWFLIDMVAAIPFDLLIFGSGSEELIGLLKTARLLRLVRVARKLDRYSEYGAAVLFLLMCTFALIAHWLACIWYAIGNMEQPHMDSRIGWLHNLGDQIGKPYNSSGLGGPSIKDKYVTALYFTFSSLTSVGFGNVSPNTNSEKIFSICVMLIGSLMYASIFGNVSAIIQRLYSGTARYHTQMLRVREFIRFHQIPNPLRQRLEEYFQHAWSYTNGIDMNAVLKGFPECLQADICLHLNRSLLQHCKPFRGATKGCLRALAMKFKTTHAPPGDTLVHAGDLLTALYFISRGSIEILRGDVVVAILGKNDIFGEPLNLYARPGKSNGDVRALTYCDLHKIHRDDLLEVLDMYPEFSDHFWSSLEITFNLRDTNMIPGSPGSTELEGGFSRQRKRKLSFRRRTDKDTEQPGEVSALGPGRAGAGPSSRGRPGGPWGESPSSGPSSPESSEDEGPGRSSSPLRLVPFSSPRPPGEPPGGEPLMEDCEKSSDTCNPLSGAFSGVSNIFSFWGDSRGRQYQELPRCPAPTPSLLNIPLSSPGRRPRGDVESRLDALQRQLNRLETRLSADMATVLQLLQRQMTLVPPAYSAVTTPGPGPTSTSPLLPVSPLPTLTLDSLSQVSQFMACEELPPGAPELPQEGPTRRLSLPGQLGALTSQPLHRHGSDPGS

[8] = Half life in rat at 10 mg/kg, po as single dose; format: ADME, organism-based; design: dose 10 mg/kg, route oral; settings: in vivo; method in brief: as §1
[9] = Stability in mouse plasma assessed as compound remaining at 1 uM at 37 degC after 45 mins; format: ADME, cell-free; settings: read-out: Stability
[10] = target: Vascular endothelial growth factor receptor (Homo sapiens, UniProt P17948+P35916+P35968); assay: Inhibition of VEGFR (unknown origin); format: protein assay
[11] = test system: HT-29; assay: Antitumor activity against human HT-29 cells harboring B-RAF V600E mutant xenografted in nude mouse assessed as tumor growth inhibition at 10 mg/kg/day for […] relative to control; format: functional
Method in brief: (§2)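 Nude mice received subcutaneous HT29 (BRAF V600E) colorectal cells at 3×10^6 cells/mouse, and tumors were established over 10 days. Mice were then randomized into 4 groups and dosed orally once daily with vehicle (5 mM citrate) or compound at 10, 30 or 100 mg/kg for 17 days. Tumor growth is given as ΔT/ΔC, and body weight was monitored.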

[12] = test system: Mus musculus; assay: Toxicity in human HT-29 cells harboring B-RAF V600E mutant xenografted nude mouse assessed as body weight loss at 30 mg/kg/day […] relative to control; format: organism-based; settings: in vivo; method in brief: as §2
[13] = test system: Mus musculus; assay: Toxicity in human HT-29 cells harboring B-RAF V600E mutant xenografted nude mouse assessed as body weight loss at 100 mg/kg/day […] relative to control; format: organism-based; settings: in vivo; method in brief: as §2
[14] = test system: HT-29; assay: Antitumor activity against human HT-29 cells harboring B-RAF V600E mutant xenografted in nude mouse assessed as tumor growth inhibition at 30 mg/kg/day […] relative to control; format: functional; method in brief: as §2
[15] = test system: HT-29; assay: Antitumor activity against human HT-29 cells harboring B-RAF V600E mutant xenografted in nude mouse assessed as tumor growth inhibition at 100 mg/kg/day […] relative to control; format: functional; method in brief: as §2
[16] = target: Macrophage colony-stimulating factor 1 receptor (Homo sapiens, UniProt P07333); assay: Inhibition of CSF1R kinase (unknown origin)
[17] = test system: Mus musculus; assay: Toxicity in human HT-29 cells harboring B-RAF V600E mutant xenografted nude mouse assessed as body weight loss at 10 mg/kg/day for […] relative to control; format: organism-based; settings: in vivo; method in brief: as §2
[18] = target: Platelet-derived growth factor receptor (Homo sapiens, UniProt P09619+P16234); assay: Inhibition of PDGFR (unknown origin); format: protein-complex assay
[19] = test system: HT-29; assay: Inhibition of ERK phosphorylation in human HT-29 cells harboring B-RAF V600E mutant xenografted in nude mouse at 30 to 100 mg/kg/day for 16 days measured 4 to 24 hrs post final dose by Western blot analysis relative to control; format: functional, organism-based; settings: TDE = time-dependent effect
Method in brief: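 HT29 (BRAF V600E) subcutaneous xenografts in nude mice were dosed orally once daily in 5 mM citrate vehicle at 30 or 100 mg/kg. Tumors were harvested 4 and 24 h after the final dose. Lysates were analysed by Western blot for pERK and total ERK.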

[20] = target: Tyrosine-protein kinase Lck (Homo sapiens, UniProt P06239); assay: Inhibition of LCK (unknown origin)
Sequence of Tyrosine-protein kinase Lck (P06239 whole entry): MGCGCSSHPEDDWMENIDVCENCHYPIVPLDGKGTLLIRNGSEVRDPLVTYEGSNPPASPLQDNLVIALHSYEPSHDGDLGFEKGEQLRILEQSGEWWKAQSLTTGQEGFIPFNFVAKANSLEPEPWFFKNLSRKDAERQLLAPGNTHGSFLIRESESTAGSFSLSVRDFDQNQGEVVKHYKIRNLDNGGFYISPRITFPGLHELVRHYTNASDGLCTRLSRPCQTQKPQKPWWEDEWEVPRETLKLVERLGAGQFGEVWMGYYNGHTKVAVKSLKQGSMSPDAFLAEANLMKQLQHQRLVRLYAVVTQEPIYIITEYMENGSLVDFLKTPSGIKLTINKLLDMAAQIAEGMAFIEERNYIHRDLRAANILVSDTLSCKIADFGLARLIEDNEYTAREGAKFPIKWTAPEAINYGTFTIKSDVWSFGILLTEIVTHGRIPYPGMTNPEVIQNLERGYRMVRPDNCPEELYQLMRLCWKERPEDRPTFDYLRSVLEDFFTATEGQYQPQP

[21] = target: Proto-oncogene tyrosine-protein kinase Src (Homo sapiens) (UniProt P12931); assay: Inhibition of SRC (unknown origin)
Sequence of Proto-oncogene tyrosine-protein kinase Src (Homo sapiens) (P12931 2-536 limits assumed): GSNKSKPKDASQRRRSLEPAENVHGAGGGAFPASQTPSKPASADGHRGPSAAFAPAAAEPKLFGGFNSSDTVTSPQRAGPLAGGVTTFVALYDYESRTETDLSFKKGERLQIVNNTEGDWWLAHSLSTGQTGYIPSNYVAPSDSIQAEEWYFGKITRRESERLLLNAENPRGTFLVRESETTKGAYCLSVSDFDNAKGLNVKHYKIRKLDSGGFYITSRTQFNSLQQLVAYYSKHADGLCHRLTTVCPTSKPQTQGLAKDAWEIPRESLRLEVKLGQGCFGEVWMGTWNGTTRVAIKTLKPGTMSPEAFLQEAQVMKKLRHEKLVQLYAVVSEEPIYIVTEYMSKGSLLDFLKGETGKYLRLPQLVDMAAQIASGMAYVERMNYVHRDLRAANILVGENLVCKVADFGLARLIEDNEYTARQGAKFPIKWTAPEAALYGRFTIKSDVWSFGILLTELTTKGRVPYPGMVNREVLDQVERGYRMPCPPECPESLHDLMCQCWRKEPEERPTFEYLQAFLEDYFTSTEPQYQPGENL

[22] = target: Mast/stem cell growth factor receptor Kit (Homo sapiens, UniProt P10721); assay: Inhibition of c-Kit (unknown origin)
[23] = Solubility of the compound at pH 7; format: physicochemical; settings: buffer

| Compound | EC50 [1] [nM] | IC50 [2] [nM] | other results |
| --- | --- | --- | --- |
| CC(C)N1CCN(CC(=O)Nc2cc(Oc3ccc4c(c3)nc(Nc3cc(C(F)(F)F)ccc3F)n4C)ccn2)CC1 | 100 | 6 | INH [3]: 14 µM |
| CC(=O)Nc1cc(Oc2ccc3c(c2)nc(Nc2cccc(C(C)C)c2)n3C)ccn1 | 50 | < 0.4 |  |
| CCc1cccc(Nc2nc3cc(Oc4ccnc(NC(C)=O)c4)ccc3n2C)c1 | 100 | < 0.4 |  |
| CC(=O)Nc1cc(Oc2ccc3c(c2)nc(Nc2cccc(OC(F)(F)F)c2)n3C)ccn1 | 100 | 0.4 |  |
| CC(C)N1CCC(C(=O)Nc2cc(Oc3ccc4c(c3)nc(Nc3cc(C(F)(F)F)ccc3F)n4C)ccn2)CC1 | 100 | 2 | bioavailability [4]: 54%; CL/F [5]: 49 mL/min/kg |
| CCc1ccc(Nc2nc3cc(Oc4ccnc(NC(C)=O)c4)ccc3n2C)cc1 | 80 | 1 |  |
| CC(=O)Nc1cc(Oc2ccc3c(c2)nc(Nc2cc(C(F)(F)F)ccc2F)n3C)ccn1 | 90 | 1 |  |
| CC(=O)Nc1cc(Oc2ccc3c(c2)nc(Nc2cccc(C(C)(C)C)c2)n3C)ccn1 | 40 | 3 |  |
| CN1CCC(C(=O)Nc2cc(Oc3ccc4c(c3)nc(Nc3cccc(C(C)(C)C)c3)n4C)ccn2)CC1 | 100 | 10 |  |
| CCN1CCN(CC(=O)Nc2cc(Oc3ccc4c(c3)nc(Nc3cc(C(F)(F)F)ccc3F)n4C)ccn2)CC1 | 100 | 6 | Vd [6]: 12.737 L/kg; INH [7]: 2.3 µM; half-life [8]: 5.67 h; remaining at 0.75 h, 1 µM [9]: 1%; IC50 [10]: < 10 nM; T/C [11]: 52%; Activity [12]: Non-toxic; Activity [13]: 13%; T/C [14]: 72%; bioavailability [4]: 40%; T/C [15]: 75%; IC50 [16]: < 10 nM; Activity [17]: Non-toxic; CL/F [5]: 32 mL/min/kg; IC50 [18]: < 10 nM; inhibition [19]: tde; IC50 [20]: 240 nM; inhibition [21]: inactive; INH [3]: > 25 µM; IC50 [22]: < 10 nM |
| Cn1c(Nc2cccc(C(C)(C)C)c2)nc2cc(Oc3ccnc(NC(=O)C4CCNCC4)c3)ccc21 | 100 | 7 |  |
| CC(=O)Nc1cc(Oc2ccc3c(c2)nc(Nc2cccc(C(F)(F)F)c2)n3C)ccn1 | 400 | 3 |  |
| CC(=O)Nc1cc(Oc2ccc3c(c2)nc(Nc2ccc(OC(F)(F)F)cc2)n3C)ccn1 | 100 | 1 |  |
| CC(=O)Nc1cc(Oc2ccc3c(c2)nc(Nc2ccc(C(C)(C)C)cc2)n3C)ccn1 | 50 | 9 |  |
| CC(=O)Nc1cc(Oc2ccc3c(c2)nc(Nc2ccc(C(F)(F)F)cc2)n3C)ccn1 | 50 | 4 | remaining at 0.75 h, 1 µM [9]: 100% |
| CC(=O)Nc1cc(Oc2ccc3c(c2)nc(Nc2ccc(C(C)C)cc2)n3C)ccn1 | 90 | 4 |  |
| CC(C)N1CCC(C(=O)Nc2cc(Oc3ccc4c(c3)nc(Nc3cccc(C(C)(C)C)c3)n4C)ccn2)CC1 | 100 | 20 | Vd [6]: 17.784 L/kg; half-life [8]: 4.18 h; solubility [23]: 581 µg/mL (≈ 1070 µM); bioavailability [4]: 15%; CL/F [5]: 90 mL/min/kg; INH [3]: 3 µM |
